{"source": "ChEMBL document CHEMBL1147925", "about": "“First pharmacophore-based identification of androgen receptor down-regulating agents: discovery of potent anti-prostate cancer agents” (Bioorg Med Chem, 2007)", "key": {"LNCaP [1]": {"tested_on": "LNCaP", "assay": "Growth inhibition of human LNCaP cells after 5 days by MTT colorimetric assay", "conditions": "120 h"}, "LNCaP [2]": {"tested_on": "LNCaP", "assay": "Decrease in androgen receptor protein expression in LNCaP cells by Western blotting", "assay_type": "functional, cell-based", "conditions": "Homo sapiens", "how_it_was_run": "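Whole-cell lysates were made in 0.1M Tris/0.5% Triton X-100 with protease inhibitor, and protein was measured by Bradford. Samples were run on 10% SDS-PAGE and immunoblotted with anti-AR monoclonal AR441 (1:500), HRP secondary and ECL. Signal was normalized to β-actin, and EC50 was taken from dose-response curves.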"}}, "data": [{"smiles": "Cc1ccc(S(=O)(=O)Nc2ccc(C)cc2[N+](=O)[O-])cc1", "values": [{"measurement": "IC50", "setting": "LNCaP [1]", "result": 39.8, "unit": "µM"}, {"measurement": "EC50", "setting": "LNCaP [2]", "result": 76, "unit": "µM"}]}, {"smiles": "O=c1cc(CO)oc(C(Nc2ccccc2)c2ccccc2)c1O", "note": "(centres undefined)", "values": [{"measurement": "IC50", "setting": "LNCaP [1]", "result": 20.9, "unit": "µM"}, {"measurement": "EC50", "setting": "LNCaP [2]", "result": 212, "unit": "µM"}]}, {"smiles": "O=C(O)c1ccccc1Nc1cccc(C(F)(F)F)c1", "note": "[FLUFENAMIC ACID]", "values": [{"measurement": "EC50", "setting": "LNCaP [2]", "result": 200, "unit": "µM"}]}, {"smiles": "COc1cc(/C=C/C(=O)CC(=O)/C=C/c2ccc(O)c(OC)c2)ccc1O", "note": "[CURCUMIN]", "values": [{"measurement": "EC50", "setting": "LNCaP [2]", "result": 35, "unit": "µM"}]}, {"smiles": "CCOC(=O)c1ccccc1OC(=O)Oc1ccccc1C(=O)OCC", "values": [{"measurement": "IC50", "setting": "LNCaP [1]", "result": 4.5, "unit": "µM"}, {"measurement": "EC50", "setting": "LNCaP [2]", "result": 65.5, "unit": "µM"}]}, {"smiles": "O=C(CNCCCc1ccccc1)c1ccc(O)c(O)c1", "values": [{"measurement": "IC50", "setting": "LNCaP [1]", "result": 26.9, "unit": "µM"}, {"measurement": "EC50", "setting": "LNCaP [2]", "result": 43.5, "unit": "µM"}]}, {"smiles": "CCN(CCO)C(C(=O)c1ccc(Cl)cc1)c1ccc(Cl)cc1", "note": "(centres undefined)", "values": [{"measurement": "IC50", "setting": "LNCaP [1]", "result": 8.31, "unit": "µM"}, {"measurement": "EC50", "setting": "LNCaP [2]", "result": 39.5, "unit": "µM"}]}, {"smiles": "CSc1ccc(OS(=O)(=O)c2cccc3nsnc23)cc1", "values": [{"measurement": "IC50", "setting": "LNCaP [1]", "result": "> 50", "unit": "µM"}, {"measurement": "EC50", "setting": "LNCaP [2]", "result": 17.5, "unit": "µM"}]}]}
